A short description of series [1]: Cytotoxicity against human A549 cells assessed as cell survival at 0.4 uM/l incubated for 24 hrs by MTT assay relative to control. The format is cell-based. The following applies: read-out: Activity. Put shortly:
(§1)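 A549 cells were seeded at 3000 per well in RPMI 1640 and held 16 h at 37 °C, 5% CO2. Medium was then replaced with medium holding DMSO-dissolved compound at final 0.08, 0.4, 2.0 or 10 µM/L and incubated 24 h. MTT was added for 4 h and absorbance read at 490 nm to give survival.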
For orientation: Tetrazolium dyes change colour on reduction, which living cells bring about.

In series [2] the test system is Candida albicans. The series is described as follows: Antifungal activity against fluconazole-resistant Candida albicans 632 assessed as reduction in fungal growth incubated for 24 hrs by serial dilution method. The class given is functional. To be noted: Candida albicans, 632, 24 h. Put shortly: (§2)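 Fluconazole-resistant C. albicans clinical isolates (17# and CaR from AIDS patients; 632, 901, 904 from clinic) tested by CLSI broth dilution MIC in RPMI 1640 buffered to pH 7.0 with MOPS. Compounds dissolved in DMSO, serially diluted to final 0.03–16 or 0.125–64 μg/mL; inoculum 1–5 × 10^3 CFU/mL; 35 °C, 24 h. MIC = lowest concentration inhibiting visible growth; fluconazole and itraconazole as controls.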

In series [3] the test system is Candida albicans. The series is described as follows: Antifungal activity against Candida albicans SC5314 assessed as reduction in fungal growth incubated for 24 hrs by serial dilution method. The class given is functional. To be noted: SC5314, 24 h. The method, boiled down: (§3)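 MIC by CLSI broth microdilution in RPMI 1640 buffered to pH 7.0 with MOPS. Compounds dissolved in DMSO and serially diluted to final 0.03–16 or 0.125–64 µg/mL. Inoculum 1–5 × 10^3 CFU/mL. Incubation 35 °C, 24 h. Drug-free growth and fungus-free blank controls. MIC is the lowest concentration preventing visible growth.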

For series [4], the system named is Candida albicans. The series is described as follows: Antifungal activity against fluconazole-resistant Candida albicans CaR assessed as reduction in fungal growth incubated for 24 hrs by serial dilution method. The class given is functional. Put shortly: as §2
A further series deals with Candida tropicalis. The series is described as follows: Antifungal activity against Candida tropicalis GIM 2.183 assessed as reduction in fungal growth incubated for 24 hrs by serial dilution method. The class given is functional. The following applies: GIM 2.183, 24 h. Put shortly: as §3
The next series concerns Candida parapsilosis. The series is described as follows: Antifungal activity against Candida parapsilosis GIM 2.190 assessed as reduction in fungal growth incubated for 24 hrs by serial dilution method. The class given is functional. To be noted: Lodderomyces parapsilosis, GIM 2.190, 24 h. The method, boiled down: as §3
The nature of series [5]: Cytotoxicity against human A549 cells assessed as cell survival at 0.08 uM/l incubated for 24 hrs by MTT assay relative to control. The class given is cell-based. To be noted: read-out: Activity. The method, boiled down: as §1
Series [6] can be described thus: Cytotoxicity against human A549 cells assessed as cell survival at 2 uM/l incubated for 24 hrs by MTT assay relative to control. The class given is cell-based. The following applies: read-out: Activity. Put shortly:
as §1

Series [7] has as its system Candida albicans. The series is described as follows: Antifungal activity against fluconazole-resistant Candida albicans 904 assessed as reduction in fungal growth incubated for 24 hrs by serial dilution method. The class given is functional. To be noted: Candida albicans, 904, 24 h. Put shortly: as §2
A short description of series [8]: Cytotoxicity against human A549 cells assessed as cell survival at 10 uM/l incubated for 24 hrs by MTT assay relative to control. To be noted: read-out: Activity. The class given is cell-based. Put shortly: as §1
A further series has as its system Nakaseomyces glabratus. The series is described as follows: Antifungal activity against Candida glabrata assessed as reduction in fungal growth incubated for 24 hrs by serial dilution method. The class given is functional. The method, boiled down: as §3
The subject of series [9] is Candida albicans. The series is described as follows: Antifungal activity against fluconazole-resistant Candida albicans 901 assessed as reduction in fungal growth incubated for 24 hrs by serial dilution method. The class given is functional. To be noted: Candida albicans, 901, 24 h. The method, boiled down:
as §2

The subject of series [10] is Candida albicans. The series is described as follows: Antifungal activity against Candida albicans GIM 2.194 assessed as reduction in fungal growth incubated for 24 hrs by serial dilution method. The format is functional. To be noted: GIM 2.194, 24 h. Put shortly:
as §3

For series [11], the system named is Candida albicans. The series is described as follows: Antifungal activity against fluconazole-resistant Candida albicans 17 assessed as reduction in fungal growth incubated for 24 hrs by serial dilution method. The format is functional. The following applies: Candida albicans, 17, 24 h. The method, boiled down: as §2
Series [12] concerns the target T1, Lanosterol 14-alpha demethylase (Candida albicans (strain SC5314 / ATCC MYA-2876) (Yeast), UniProt P10613). The series is described as follows: Inhibition of Candida albicans CYP51 assessed as increase in sterol level at 0.015 ug/ml incubated for 18 hrs by GC/MS analysis relative to control. Set-up: scale not given: the % may be the effect or the level left. The method, boiled down: (§4)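 C. albicans SC5314 was grown in RPMI 1640 with 0.015 µg/mL compound, or fluconazole 0.25 µg/mL, about 18 h at 30 °C with shaking at 200 rpm. Cells were pelleted and washed with PBS, then saponified 60 min at 80 °C in ethanol/pyrogallol/60% KOH. Nonsaponifiable sterols were extracted three times with heptane and analysed by GC-MS.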

The target in series [13] is T1, Lanosterol 14-alpha demethylase. The series is described as follows: Inhibition of Candida albicans CYP51 assessed as increase in eburicol level at 0.015 ug/ml incubated for 18 hrs by GC/MS analysis relative to control. Also on record: scale not given: the % may be the effect or the level left. Put shortly:
as §4

The target is the same in series [14]. The series is described as follows: Inhibition of Candida albicans CYP51 assessed as ergosterol level at 0.015 ug/ml incubated for 18 hrs by GC/MS analysis (reference value: 100%). Set-up: scale not given: the % may be the effect or the level left. The method, boiled down: as §4
Series [15] has the same target. The series is described as follows: Inhibition of Candida albicans CYP51 assessed as increase in 14alpha-methyl ergosta-8,24(28)-dien-3beta,6alpha-diol level at 0.015 ug/ml incubated for 18 hrs by GC/MS analysis relative to control. Set-up: scale not given: the % may be the effect or the level left. The method, boiled down:
as §4

The target is the same in series [16]. The series is described as follows: Inhibition of Candida albicans CYP51 assessed as increase in lanosterol level at 0.015 ug/ml incubated for 18 hrs by GC/MS analysis relative to control. Set-up: scale not given: the % may be the effect or the level left. Put shortly:
as §4

Series [17] has the same target. The series is described as follows: Inhibition of Candida albicans CYP51 assessed as ergosterol level at 0.25 ug/ml incubated for 18 hrs by GC/MS analysis (reference value: 100%). Set-up: scale not given: the % may be the effect or the level left. Put shortly:
(§5)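 Candida albicans SC5314 grown in RPMI 1640 with agitation (200 rpm) for ~18 h at 30 °C, with 0.25 µg/mL fluconazole as a comparator alongside the test compound. Cells were pelleted (3000g, 10 min), PBS-washed thrice, and saponified 60 min at 80 °C in ethanol, ethanolic pyrogallol and 60% KOH. Nonsaponifiable sterols were extracted thrice with heptane and profiled by GC-MS.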

For series [18] the target is unchanged. The series is described as follows: Inhibition of Candida albicans CYP51 assessed as increase in eburicol level at 0.25 ug/ml incubated for 18 hrs by GC/MS analysis relative to control. Also on record: scale not given: the % may be the effect or the level left. The method, boiled down: as §5
Series [19] has the same target. The series is described as follows: Inhibition of Candida albicans CYP51 assessed as increase in lanosterol level at 0.25 ug/ml incubated for 18 hrs by GC/MS analysis relative to control. Set-up: scale not given: the % may be the effect or the level left. The method, boiled down: as §5
Series [20] has the same target. The series is described as follows: Inhibition of Candida albicans CYP51 assessed as increase in 14alpha-methyl ergosta-8,24(28)-dien-3beta,6alpha-diol level at 0.25 ug/ml incubated for 18 hrs by GC/MS analysis relative to control. Also on record: scale not given: the % may be the effect or the level left. The method, boiled down: as §5
For series [21] the target is unchanged. The series is described as follows: Inhibition of Candida albicans CYP51 assessed as increase in sterol level at 0.25 ug/ml incubated for 18 hrs by GC/MS analysis relative to control. Also on record: scale not given: the % may be the effect or the level left. Put shortly:
as §5

Values after ≈ are worked out from the molar mass of the structure shown.

T1 sequence (P10613 whole entry): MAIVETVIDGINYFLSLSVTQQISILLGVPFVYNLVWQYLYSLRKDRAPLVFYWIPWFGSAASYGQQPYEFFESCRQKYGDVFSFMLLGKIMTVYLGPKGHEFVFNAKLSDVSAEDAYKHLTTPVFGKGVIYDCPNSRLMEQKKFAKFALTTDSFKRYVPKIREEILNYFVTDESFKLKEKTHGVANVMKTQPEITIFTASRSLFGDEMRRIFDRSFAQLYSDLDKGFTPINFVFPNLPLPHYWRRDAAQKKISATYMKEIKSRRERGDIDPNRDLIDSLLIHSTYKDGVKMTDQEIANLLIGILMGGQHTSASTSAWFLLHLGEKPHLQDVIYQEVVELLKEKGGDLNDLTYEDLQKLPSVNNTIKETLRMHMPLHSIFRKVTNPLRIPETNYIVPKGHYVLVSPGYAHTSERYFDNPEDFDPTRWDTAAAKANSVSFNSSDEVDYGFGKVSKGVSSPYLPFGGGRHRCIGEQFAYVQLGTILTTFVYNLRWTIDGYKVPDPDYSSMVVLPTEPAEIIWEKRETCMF

As a reminder, the MIC is the smallest concentration in the dilution series that meets the test's criterion for growth inhibition. Regarding `O=C(NC(Cn1ccnc1)C(=O)c1ccc(F)cc1)c1ccc(-c2ccccc2)cc1F` (configuration not stated), in [1], the viability at 24 h, 0.4 µM was found to be 100%. Besides, the MIC in the series with Candida albicans [2] was over 64 µg/mL; in the series with Candida albicans [3], 0.06 µg/mL (≈ 0.139 µM); in the series with Candida albicans [4], 2 µg/mL (≈ 4.64 µM); with Candida tropicalis, 0.125 µg/mL (≈ 0.29 µM); with Candida parapsilosis, 0.125 µg/mL (≈ 0.29 µM); in the series on Candida albicans [7] it was 8 µg/mL (≈ 18.5 µM). Besides, the MIC in the series on Nakaseomyces glabratus was 0.125 µg/mL (≈ 0.29 µM); in the series with Candida albicans [9] it was over 64 µg/mL; in the series on Candida albicans [10], 0.25 µg/mL (≈ 0.579 µM); in the series on Candida albicans [11], 2 µg/mL (≈ 4.64 µM). The viability at 24 h, 0.08 µM in [5] stood at 100%. Besides, in [6], the viability at 24 h, 2 µM was found to be 100%. For the same compound, the viability at 24 h, 10 µM in [8] came out at 86.8%.

Take `Cc1ccc(C(=O)C(Cn2ccnc2)NC(=O)c2ccc(-c3ccccc3)c(F)c2)cc1` (configuration not stated): in series [1], the viability at 24 h, 0.4 µM is 100%. Also, the MIC in the series with Candida albicans [2] stood at 16 µg/mL (≈ 37.4 µM); in the series on Candida albicans [3], 0.03 µg/mL (≈ 0.0702 µM); in the series on Candida albicans [4], 1 µg/mL (≈ 2.34 µM); with Candida tropicalis, 0.03 µg/mL (≈ 0.0702 µM); in the series on Candida parapsilosis, 0.125 µg/mL (≈ 0.292 µM); in the series with Candida albicans [7], 16 µg/mL (≈ 37.4 µM). Besides, the MIC was found to be 0.125 µg/mL (≈ 0.292 µM) with Nakaseomyces glabratus, 16 µg/mL (≈ 37.4 µM) in the series on Candida albicans [9], 0.06 µg/mL (≈ 0.14 µM) in the series with Candida albicans [10] and 2 µg/mL (≈ 4.68 µM) in the series on Candida albicans [11]. Further, the Activity was 3.04 to 5.85% in series [12]; 9.56% in series [13]; 41.99% in series [14]; 13.26% in series [15]; 23.17% in series [16]. Further, the viability at 24 h, 0.08 µM in series [5] amounted to 100%. In [6], the viability at 24 h, 2 µM amounted to 97%. The viability at 24 h, 10 µM in series [8] came to 92.5%.

Regarding `OC(Cn1cncn1)(Cn1cncn1)c1ccc(F)cc1F` [FLUCONAZOLE], in [1], the viability at 24 h, 0.4 µM is 99.1%. Moreover, the MIC in the series with Candida albicans [2] was over 64 µg/mL; in the series on Candida albicans [3] it was 0.5 µg/mL (≈ 1.63 µM); with Candida albicans [4], over 64 µg/mL; with Candida tropicalis, 0.5 µg/mL (≈ 1.63 µM); in the series on Candida parapsilosis it was 2 µg/mL (≈ 6.53 µM); in the series with Candida albicans [7], over 64 µg/mL. Also, the MIC is 4 µg/mL (≈ 13.1 µM) in the series on Nakaseomyces glabratus, over 64 µg/mL in the series on Candida albicans [9], 2 µg/mL (≈ 6.53 µM) with Candida albicans [10] and over 64 µg/mL in the series with Candida albicans [11]. Further, the Activity in [17] is 63%; in series [18], 4.27%; in series [19], 16.74%; in series [20], 5.15%; in series [21], 1.54 to 5.07%. Moreover, in series [5], the viability at 24 h, 0.08 µM is 100%. For the same compound, the viability at 24 h, 2 µM in series [6] worked out at 95.7%. Besides, the viability at 24 h, 10 µM in series [8] worked out at 95.3%.

(Values after ChEMBL document CHEMBL4406852, “Combating fluconazole-resistant fungi with novel β-azole-phenylacetone derivatives” (Eur J Med Chem, 2019).)
